Active and inactive are the calls of the source. The calls are words filed in the database; no cut-off is given here.
Experiments:
[1] = Tmax in CD1 mouse at 15 mg/kg, po administered as single dose; format: ADME, organism-based; settings: in vivo
Method in brief: (§1)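 Single dose to CD1 mice: 5 mg/kg iv in 5% glucose with 10% tween 80, or 15 mg/kg orally in 5% glucose with 40% PEG. Plasma parameters derived from concentration–time profiles.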

[2] = molecular target: LSD1/CoREST complex (Homo sapiens, UniProt O60341); assay: Inhibition of human recombinant KDM1A/CoREST expressed in Escherichia coli using mono-methylated H3-K4 peptide as substrate assessed as H2O2 release preincubated for 15 mins followed by substrate addition measured for 12 mins by fluorescence-based microplate reader analysis
Method in brief: (§2)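 Human recombinant KDM1A/CoREST, KDM1B, MAO A and MAO B used as enzyme sources; compounds incubated with the enzyme and results expressed as IC50.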

[3] = molecular target: Lysine-specific histone demethylase 1A (Homo sapiens) (UniProt O60341); assay: Inhibition of KDM1A in human NB4 cells assessed as increase in CD11b mRNA expression at biochemical IC50 measured after 24 hrs by RT-PCR analysis relative to control; format: cell-based; settings: NB-4
[4] = molecular target: Lysine-specific histone demethylase 1A (Homo sapiens) (UniProt O60341); assay: Inhibition of KDM1A in human NB4 cells assessed as increase in GFI1B mRNA expression at biochemical IC50 measured after 24 hrs by RT-PCR analysis relative to control; format: cell-based; settings: NB-4
[5] = molecular target: T1, Amine oxidase [flavin-containing] B (Homo sapiens, UniProt P27338); assay: Inhibition of human recombinant MAOB expressed in Pichia pastoris preincubated for 15 mins measured after 30 mins by bioluminescent-coupled assay; method in brief: as §2
T1 sequence (P27338 whole entry): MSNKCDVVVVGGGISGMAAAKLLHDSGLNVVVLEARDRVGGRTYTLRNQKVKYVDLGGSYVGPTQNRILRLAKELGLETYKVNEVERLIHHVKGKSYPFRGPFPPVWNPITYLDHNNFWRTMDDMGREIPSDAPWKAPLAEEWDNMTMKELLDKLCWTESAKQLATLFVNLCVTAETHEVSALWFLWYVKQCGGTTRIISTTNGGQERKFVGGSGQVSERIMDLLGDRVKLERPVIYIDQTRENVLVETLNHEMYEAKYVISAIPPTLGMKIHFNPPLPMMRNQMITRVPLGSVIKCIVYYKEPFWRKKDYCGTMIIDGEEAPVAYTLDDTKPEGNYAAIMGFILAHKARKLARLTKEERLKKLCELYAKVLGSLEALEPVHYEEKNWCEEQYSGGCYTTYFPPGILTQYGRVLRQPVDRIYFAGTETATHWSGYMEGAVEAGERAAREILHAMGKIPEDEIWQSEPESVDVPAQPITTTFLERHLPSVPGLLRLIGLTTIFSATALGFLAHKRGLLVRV

[6] = molecular target: T2, Amine oxidase [flavin-containing] A (Homo sapiens, UniProt P21397); assay: Inhibition of human recombinant MAOA expressed in Pichia pastoris preincubated for 15 mins measured after 30 mins by bioluminescent-coupled assay; method in brief: as §2
T2 sequence (P21397 whole entry): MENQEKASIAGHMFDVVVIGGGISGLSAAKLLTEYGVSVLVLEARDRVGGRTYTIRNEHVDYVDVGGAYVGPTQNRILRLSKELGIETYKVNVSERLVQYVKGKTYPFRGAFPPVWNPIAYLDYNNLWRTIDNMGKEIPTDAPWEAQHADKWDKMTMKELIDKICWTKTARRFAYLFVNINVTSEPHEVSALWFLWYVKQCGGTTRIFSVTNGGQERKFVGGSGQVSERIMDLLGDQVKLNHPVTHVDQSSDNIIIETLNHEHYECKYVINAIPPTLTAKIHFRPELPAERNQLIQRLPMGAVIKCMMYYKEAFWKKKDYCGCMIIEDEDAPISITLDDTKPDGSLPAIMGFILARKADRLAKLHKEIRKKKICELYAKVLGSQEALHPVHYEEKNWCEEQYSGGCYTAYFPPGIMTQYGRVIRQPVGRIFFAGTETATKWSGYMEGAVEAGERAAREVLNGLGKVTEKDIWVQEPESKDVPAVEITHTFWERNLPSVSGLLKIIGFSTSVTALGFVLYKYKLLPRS

[7] = molecular target: T3, Lysine-specific histone demethylase 2 (Homo sapiens, UniProt Q8NB78); assay: Inhibition of KDM1B (unknown origin)
T3 sequence (Q8NB78 whole entry): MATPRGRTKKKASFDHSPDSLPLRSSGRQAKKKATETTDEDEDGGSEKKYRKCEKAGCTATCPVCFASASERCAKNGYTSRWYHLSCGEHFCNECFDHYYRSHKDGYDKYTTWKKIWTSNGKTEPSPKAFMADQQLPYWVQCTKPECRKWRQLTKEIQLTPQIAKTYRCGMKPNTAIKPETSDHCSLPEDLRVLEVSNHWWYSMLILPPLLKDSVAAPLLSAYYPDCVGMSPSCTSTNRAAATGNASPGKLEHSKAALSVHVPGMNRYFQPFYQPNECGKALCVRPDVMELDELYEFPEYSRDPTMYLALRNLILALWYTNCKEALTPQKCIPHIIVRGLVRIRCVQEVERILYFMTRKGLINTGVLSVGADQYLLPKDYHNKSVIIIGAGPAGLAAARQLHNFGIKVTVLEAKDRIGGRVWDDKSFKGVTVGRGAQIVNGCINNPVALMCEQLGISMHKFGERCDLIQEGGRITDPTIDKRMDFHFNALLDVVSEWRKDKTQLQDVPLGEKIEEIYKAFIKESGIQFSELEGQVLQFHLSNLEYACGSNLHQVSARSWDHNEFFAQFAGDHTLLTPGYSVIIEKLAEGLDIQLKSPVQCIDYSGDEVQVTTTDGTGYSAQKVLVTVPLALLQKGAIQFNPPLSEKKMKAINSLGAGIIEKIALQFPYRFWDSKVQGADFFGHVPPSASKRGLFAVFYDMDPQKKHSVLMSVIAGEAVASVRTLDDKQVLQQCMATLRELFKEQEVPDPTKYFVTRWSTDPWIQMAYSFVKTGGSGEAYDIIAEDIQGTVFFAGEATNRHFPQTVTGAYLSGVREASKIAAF

[8] = Anticlonogenic activity against 129sv mouse APL blast cells assessed as inhibition of colony formation of cells at 0.25 uM measured after 7 days relative to control; format: functional; settings: 168 h
[9] = Anticlonogenic activity against human THP1 cells assessed as inhibition of colony formation of cells at 0.5 uM measured after 13 days relative to control; format: functional; settings: THP-1, […]
Method in brief: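 THP-1 cells (RPMI, 10% FBS, 2 mM L-glutamine, 37°C, 5% CO2) plated at 250 cells/plate in enriched methylcellulose medium with compound at 0.5 µM for 13 days.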

[10] = tested on: THP-1; assay: Induction of differentiation of human THP1 cells assessed assessed as alteration in morphology of colonies after 13 days by May Grunwald-Giemsa staining based assay; format: functional, cell-based
Method in brief: (§3)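 THP-1 cells cultured 13 days in semisolid methylcellulose with compound at 0.5 µM; colony morphology imaged, and cells recovered at end of culture examined as May Grunwald-Giemsa-stained cytospin preparations.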

[11] = Antitumor activity against 129SvEv mouse APL blast cells implanted in nonirradiated 129SvEv mouse assessed as increase in survival of leukemic mouse at 27 mg/kg, po administered for 5 days per week for 2 weeks by Kaplan-Meier plot analysis relative to vehicle control; format: functional
Method in brief: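 Gavage in 40% PEG 400 in 5% glucose began once peripheral-blood blasts appeared (about day 10). Survival analysed by Kaplan–Meier versus vehicle. Separate arm for GFI1B: spleen cells taken after 3 days of dosing, qRT-PCR normalized to TBP.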

[12] = tested on: Mus musculus; assay: Toxicity in nonirradiated 129SvEv mouse implanted with 129SvEv mouse APL blast cells assessed as change in body weight at 27 mg/kg, po administered for 5 days per week for 2 weeks measured during compound dosing; format: organism-based; settings: in vivo
[13] = Clearance in CD1 mouse at 5 mg/kg, iv administered as single dose; format: ADME, organism-based; settings: in vivo; method in brief: as §1
[14] = Half life in CD1 mouse at 5 mg/kg, iv administered as single dose; format: ADME, organism-based; settings: in vivo; method in brief: as §1
[15] = Oral bioavailability in CD1 mouse at 15 mg/kg administered as single dose; format: ADME, organism-based; settings: in vivo; method in brief: as §1
[16] = tested on: THP-1; assay: Induction of differentiation of human THP1 cells after 13 days by cytospin assay; format: functional, cell-based; method in brief: as §3
[17] = Cmax in CD1 mouse at 15 mg/kg, po administered as single dose; format: ADME, organism-based; parameters: dose 15 mg/kg, route oral; settings: in vivo; method in brief: as §1
[18] = Cmax in CD1 mouse at 5 mg/kg, iv administered as single dose; format: ADME, organism-based; parameters: dose 5 mg/kg, route intravenous; settings: in vivo; method in brief: as §1
[19] = tested on: Mus musculus; assay: Terminal volume of distribution in CD1 mouse at 5 mg/kg, iv administered as single dose; format: ADME, organism-based; settings: in vivo; method in brief: as §1
[20] = AUC (0 to infinity) in CD1 mouse at 15 mg/kg, po administered as single dose; format: ADME, organism-based; parameters: dose 15 mg/kg, time infinity, route oral; settings: in vivo; method in brief: as §1
[21] = AUC (0 to infinity) in CD1 mouse at 5 mg/kg, iv administered as single dose; format: ADME, organism-based; parameters: dose 5 mg/kg, time infinity, route intravenous; settings: in vivo; method in brief: as §1

SMILES | IC50 [2] [nM] | fold change (FC) [3] | fold change (FC) [4] | IC50 [5] [nM] | IC50 [6] [nM] | IC50 [7] [nM] | inhibition at 0.25 µM [8] [%] | further results
CN1CCC(c2ccc(C(=O)Nc3ccc([C@@H]4C[C@H]4N)cc3)cc2)CC1.Cl (racemic) | 51.2 | 3.4 | 4.1 |  |  |  |  | Tmax [1]: 18 h
N[C@@H]1C[C@H]1c1ccc(NC(=O)c2ccc(N3CCOCC3)cc2)cc1 (racemic) | 61.5 |  |  | 600 | 54.8 | 74700 |  | 
N[C@@H]1C[C@H]1c1ccc(NC(=O)c2ccc(N3CCOCC3)c(NC(=O)OCc3ccccc3)c2)cc1 (relative stereo) | 61.4 | 3.8 | 4.8 | 62900 | 193 | 5700 | 59 | 
N[C@@H]1C[C@H]1c1ccc(NC(=O)c2ccccc2)cc1 |  |  |  |  |  | 58300 | 73 | inhibition at 0.5 µM [9]: 8%
N[C@@H]1C[C@H]1c1ccc(NC(=O)c2ccc(NC(=O)OCc3ccccc3)c(N3CCOCC3)c2)cc1 (relative stereo) |  | 3.2 | 5.6 | 27800 | 345 | 14900 | 57 | 
N[C@@H]1C[C@H]1c1ccc(NC(=O)c2ccc(-c3ccoc3)cc2)cc1 (racemic) | 22.5 |  |  | 87 | 40 | 51000 |  | 
N[C@@H]1C[C@H]1c1ccc(NC(=O)c2cccc(NC(=O)OCc3ccccc3)c2)cc1 (racemic) | 42.6 |  |  | > 100000 | 25 | 11600 |  | 
Cl.N[C@@H]1C[C@H]1c1ccc(NC(=O)c2cccc(N3CCOC3=O)c2)cc1 (racemic) | 28 | 2.9 | 4.3 | 80200 | 90.5 | 12600 | 79 | Tmax [1]: 0.667 h; Activity [10]: Active; Activity [11]: 15%; Activity [12]: Non-toxic; clearance [13]: 49.7 mL/min/kg; half-life [14]: 1.92 h; inhibition at 0.5 µM [9]: 51%; bioavailability [15]: 55.8%; Activity [16]: Active; Cmax [17]: 1140 nM; Cmax [18]: 3650 nM; Vz/F [19]: 8.45 L/kg; AUC(0-inf) [20]: 7.12 µM·h; AUC(0-inf) [21]: 4.62 µM·h
